Measurements from ChEMBL document CHEMBL5724801, “EUbOPEN Chemogenomics Library - Multiplex” (2024).
Values joined by “and” are separate entries in the source; they are usually repeats but may differ in a detail not shown here. Equal entries are not always repeated.

System: HEK-293T
Test: Multiplex assay against HEK293T
Type: toxicity, cell-based
Details: human
Summary of the method: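 At seeding, live cells were stained with Hoechst33342, BioTracker Green Microtubule Cytoskeleton Dye, MitoTracker Red and Annexin V Alexa Fluor 680. After compound addition they were imaged on a CQ1 microscope at 37°C and 5% CO2, and CellPathfinder machine-learning gating sorted them into Hoechst high-intensity objects or normal cells, with normal cells further split into healthy, pyknosed or fragmented nuclei and pyknosed cells into mitotic or apoptotic. Tubulin, mitochondrial-mass and membrane-permeability phenotypes are given as per cents of cells with healthy nuclei.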

[1] = 12 h, 1 µM, compound concentration 1 uM
[2] = 12 h, 10 µM, compound concentration 10 uM
[3] = 24 h, 1 µM, compound concentration 1 uM
[4] = 24 h, 10 µM, compound concentration 10 uM
[5] = 48 h, 1 µM, compound concentration 1 uM
[6] = 48 h, 10 µM, compound concentration 10 uM

CN1CCN(c2ccc(Nc3c4ccccc4nc4ccccc34)cc2)CC1.Cl.Cl.O
Population Apoptotic (%) [1]: 42% and 55%
Population Fragmented Nuclei (%) [1]: 7% and 4%
Population Healthy Nuclei (%) [1]: 81% and 90%
Population Hoechst High Intensity Objects (%) [1]: 3% and 1%
Population Membrane Permeable-Phenotype (%) [1]: 0%
Population Mitochondria Different-Phenotype (%) [1]: 50% and 59%
Population Mitotic Cells (%) [1]: 57% and 45%
Population Normal (%) [1]: 96% and 98%
Population Pyknosed Nuclei (%) [1]: 11% and 5%
Population Tubulin-Different-Phenotype (%) [1]: 28% and 20%
Total Cell Count [1]: 411 and 364
Population Apoptotic (%) [2]: 100%
Population Fragmented Nuclei (%) [2]: 24% and 40%
Population Healthy Nuclei (%) [2]: 74% and 58%
Population Hoechst High Intensity Objects (%) [2]: 1% and 0%
Population Membrane Permeable-Phenotype (%) [2]: 0%
Population Mitochondria Different-Phenotype (%) [2]: 99% and 100%
Population Mitotic Cells (%) [2]: 0%
Population Normal (%) [2]: 98% and 99%
Population Pyknosed Nuclei (%) [2]: 1%
Population Tubulin-Different-Phenotype (%) [2]: 97% and 92%
Total Cell Count [2]: 234 and 194
Population Apoptotic (%) [3]: 42% and 46%
Population Fragmented Nuclei (%) [3]: 9%
Population Healthy Nuclei (%) [3]: 84% and 86%
Population Hoechst High Intensity Objects (%) [3]: 2% and 0%
Population Membrane Permeable-Phenotype (%) [3]: 0%
Population Mitochondria Different-Phenotype (%) [3]: 40% and 44%
Population Mitotic Cells (%) [3]: 57% and 53%
Population Normal (%) [3]: 97% and 99%
Population Pyknosed Nuclei (%) [3]: 5% and 4%
Population Tubulin-Different-Phenotype (%) [3]: 14% and 12%
Total Cell Count [3]: 455 and 362
Population Apoptotic (%) [4]: 100%
Population Fragmented Nuclei (%) [4]: 28% and 45%
Population Healthy Nuclei (%) [4]: 69% and 53%
Population Hoechst High Intensity Objects (%) [4]: 2% and 0%
Population Membrane Permeable-Phenotype (%) [4]: 0%
Population Mitochondria Different-Phenotype (%) [4]: 100%
Population Mitotic Cells (%) [4]: 0%
Population Normal (%) [4]: 97% and 99%
Population Pyknosed Nuclei (%) [4]: 2% and 0%
Population Tubulin-Different-Phenotype (%) [4]: 92% and 91%
Total Cell Count [4]: 247 and 206
Population Apoptotic (%) [5]: 45% and 60%
Population Fragmented Nuclei (%) [5]: 11% and 10%
Population Healthy Nuclei (%) [5]: 82% and 85%
Population Hoechst High Intensity Objects (%) [5]: 3% and 1%
Population Membrane Permeable-Phenotype (%) [5]: 0%
Population Mitochondria Different-Phenotype (%) [5]: 30% and 36%
Population Mitotic Cells (%) [5]: 54% and 40%
Population Normal (%) [5]: 96% and 98%
Population Pyknosed Nuclei (%) [5]: 6% and 3%
Population Tubulin-Different-Phenotype (%) [5]: 16% and 12%
Total Cell Count [5]: 581 and 411
Population Apoptotic (%) [6]: 100% and 66%
Population Fragmented Nuclei (%) [6]: 34% and 52%
Population Healthy Nuclei (%) [6]: 56% and 46%
Population Hoechst High Intensity Objects (%) [6]: 11% and 5%
Population Membrane Permeable-Phenotype (%) [6]: 0%
Population Mitochondria Different-Phenotype (%) [6]: 100% and 99%
Population Normal (%) [6]: 88% and 94%
Population Pyknosed Nuclei (%) [6]: 9% and 1%
Population Tubulin-Different-Phenotype (%) [6]: 88% and 89%
Total Cell Count [6]: 318 and 272

Cc1[nH]nc2ccc(-c3cncc(OCC(N)Cc4c[nH]c5ccccc45)c3)cc12 (stereo not drawn)
Population Apoptotic (%) [1]: 14.46% and 12.06%
Population Fragmented Nuclei (%) [1]: 1.15% and 2.53%
Population Hoechst High Intensity Objects (%) [1]: 0.86% and 0%
Population Membrane Permeable-Phenotype (%) [1]: 1.98% and 0%
Population Mitotic Cells (%) [1]: 85.54% and 87.94%
Population Normal (%) [1]: 99.14% and 100%
Population Pyknosed Nuclei (%) [1]: 69.74% and 89.24%
Total Cell Count [1]: 350 and 158
Population Apoptotic (%) [2]: 26.81% and 37.12%
Population Fragmented Nuclei (%) [2]: 0.85% and 0%
Population Healthy Nuclei (%) [2]: 5.1% and 3.65%
Population Hoechst High Intensity Objects (%) [2]: 0.28% and 0%
Population Membrane Permeable-Phenotype (%) [2]: 0%
Population Mitochondria Different-Phenotype (%) [2]: 16.67% and 0%
Population Mitotic Cells (%) [2]: 73.19% and 62.88%
Population Normal (%) [2]: 99.72% and 100%
Population Pyknosed Nuclei (%) [2]: 94.05% and 96.35%
Total Cell Count [2]: 354 and 137
Population Apoptotic (%) [3]: 39.92% and 29.58%
Population Fragmented Nuclei (%) [3]: 0.63% and 1.97%
Population Hoechst High Intensity Objects (%) [3]: 0.62% and 0%
Population Membrane Permeable-Phenotype (%) [3]: 1.59% and 0%
Population Mitochondria Different-Phenotype (%) [3]: 34.92% and 28.57%
Population Mitotic Cells (%) [3]: 60.08% and 70.42%
Population Normal (%) [3]: 99.38% and 100%
Population Pyknosed Nuclei (%) [3]: 79.56% and 93.42%
Total Cell Count [3]: 320 and 152
Population Apoptotic (%) [4]: 80.3% and 96.64%
Population Fragmented Nuclei (%) [4]: 0.86% and 2.34%
Population Healthy Nuclei (%) [4]: 3.15% and 4.69%
Population Hoechst High Intensity Objects (%) [4]: 0.85% and 0%
Population Membrane Permeable-Phenotype (%) [4]: 0% and 16.67%
Population Mitochondria Different-Phenotype (%) [4]: 72.73% and 33.33%
Population Normal (%) [4]: 99.15% and 100%
Population Pyknosed Nuclei (%) [4]: 95.99% and 92.97%
Population Tubulin-Different-Phenotype (%) [4]: 72.73% and 33.33%
Total Cell Count [4]: 352 and 128
Population Apoptotic (%) [5]: 57.46% and 49.23%
Population Fragmented Nuclei (%) [5]: 2.33% and 1.39%
Population Healthy Nuclei (%) [5]: 21.93% and 8.33%
Population Hoechst High Intensity Objects (%) [5]: 0.33% and 0.69%
Population Membrane Permeable-Phenotype (%) [5]: 0%
Population Mitochondria Different-Phenotype (%) [5]: 86.36% and 58.33%
Population Mitotic Cells (%) [5]: 42.54% and 50.77%
Population Normal (%) [5]: 99.67% and 99.31%
Population Pyknosed Nuclei (%) [5]: 75.75% and 90.28%
Total Cell Count [5]: 302 and 145
Population Apoptotic (%) [6]: 80.14% and 100%
Population Fragmented Nuclei (%) [6]: 0.68% and 1.68%
Population Healthy Nuclei (%) [6]: 3.73% and 4.2%
Population Hoechst High Intensity Objects (%) [6]: 3.91% and 0%
Population Membrane Permeable-Phenotype (%) [6]: 9.09% and 0%
Population Mitochondria Different-Phenotype (%) [6]: 54.55% and 40%
Population Mitotic Cells (%) [6]: 19.86% and 0%
Population Normal (%) [6]: 96.09% and 100%
Population Pyknosed Nuclei (%) [6]: 95.59% and 94.12%
Population Tubulin-Different-Phenotype (%) [6]: 45.45% and 40%
Total Cell Count [6]: 307 and 119
